Hits are enriched below; roughly 2.1% of the tested compounds scored in any of these assays.
Statin myotox sup – suppression of simvastatin myotoxicity; rescue of ATP level, % at 7.49 µM; 330,000 compounds, 0.78% hits; C2C12 myotubes + simvastatin, ATP luminescence, 48 h; scaled: DMSO 0, geranylgeraniol control 100; AID 602340;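 active means mean ATP rescue above about 67%, or every replicate alone reaching that limit, limit read from the data, passing the limit was not always enough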;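 further: myotubes were challenged with 10 µM simvastatin during compound exposure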
Mot1-301 SUMO – blocks SUMOylation pathway, rescuing yeast Mot1-301 growth. S. cerevisiae Mot1-301 growth rescue, ATP luminescence, 38.5C; percent above DMSO median, 100 means doubled. growth rescue, % at 18.8 µM. 320,000 compounds, 1% hits. AID 2716;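 active means every valid replicate shows activation above 250% relative to neutral control wells; inactive means the rest, any valid replicate at or below 250%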;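 further: OY570 slx delta 5 strain wells were the positive control but not used for scaling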
ARFGAP1 inhibitor – inhibits rat ARF GTPase activating protein 1. Q62848. Arfgap1-stimulated ARF1 GTP hydrolysis, GDP FP detection. inhibition, % at 16.5 µM. 360,000 compounds, 0.26% hits. AID 651572;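 active means inhibition above a per-plate limit, mean inhibition of low control wells plus 3 SD, cut at about 25% in these data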;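 further: 0% = DMSO wells with enzyme and 100% = wells lacking Arfgap1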
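Material – truncated rat Arfgap1 GAP domain · Buffer or medium – HEPES-based buffer, pH 7.5 · Reagent – human ARF1(Δ1-17)-GTP substrate · Dosing – 16.5 µM single point, 1.26% DMSO · Schedule – GTP hydrolysis reaction 2 h at 25 °C · Technique – GDP detection by fluorescence polarization · Benchmarks – No-Arfgap1 wells (100%) versus DMSO full-reaction wells (0%) · Repeats – single replicate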
A3A deaminase – blocks human APOBEC3A ssDNA deamination | recombinant A3A, FAM/TAMRA ssDNA deamination fluorescence | inhibition, % at 20 µM | 330,000 compounds, 0.41% hits | AID 493011;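 active means at least 40% inhibition at 20 µM here, with at most 30% in a related deaminase screen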;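 further: plate controls were A3A with DMSO for no effect and wells lacking A3A enzyme for full effect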
ASAP1 inh – blocks human ASAP1-stimulated Arf1 GTP hydrolysis | AID 624377 | Q9ULH1 | 360,000 compounds, 0.19% hits | GDP FP detection | inhibition, % at 16.5 µM; in the data active means inhibition above about 25%;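 further: 0% = vehicle with enzyme and substrate and 100% = no enzyme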
APOBEC3G inh – blocks human APOBEC3G single-stranded DNA deamination; recombinant A3G, ssDNA deamination FAM/TAMRA fluorescence; AID 493012; 330,000 compounds, 0.28% hits; Q9HC16; inhibition, % at 20 µM;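 active means inhibition of at least 40% at 20 µM, with no more than 30% in the related APOBEC3A deaminase screen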;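 further: plate controls were DMSO wells with A3G for no effect and wells lacking A3G enzyme for full effect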
Target sequence (Q9HC16 whole entry, looked up): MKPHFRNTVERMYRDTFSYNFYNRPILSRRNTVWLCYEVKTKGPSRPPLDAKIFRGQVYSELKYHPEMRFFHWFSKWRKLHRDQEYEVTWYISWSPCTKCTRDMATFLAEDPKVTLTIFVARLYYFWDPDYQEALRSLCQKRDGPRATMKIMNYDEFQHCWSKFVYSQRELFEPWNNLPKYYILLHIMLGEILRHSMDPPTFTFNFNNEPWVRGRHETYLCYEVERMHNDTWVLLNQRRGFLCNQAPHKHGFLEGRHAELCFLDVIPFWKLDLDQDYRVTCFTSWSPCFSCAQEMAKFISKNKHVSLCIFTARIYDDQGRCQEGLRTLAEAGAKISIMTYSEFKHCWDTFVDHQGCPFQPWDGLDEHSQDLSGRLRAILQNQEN
A3A conf – APOBEC3A (human) deaminase inhibition, confirmed; shares compounds with A3A deaminase; recombinant A3A, ssDNA deaminase UDG fluorescence assay; inhibition, % at 20 µM; 1,400 compounds, 63% hits;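 active means inhibition reaching a set limit, 80% of the first screen's cutoff, at 20 µM in any replicate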;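 further: plate controls were DMSO wells with A3A for no effect and wells lacking A3A enzyme for full effect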
UDG A3A counter – counter-screen for APOBEC3A inhibitors: UDG. inhibition, % at 20 µM. UDG counterscreen, FAM/TAMRA uracil oligo fluorescence. 1,000 tested, under 10 active. AID 504714. shares compounds with A3A deaminase; call rule not given here
Starred values were filed as active, the others as inactive.

CC(C)Cn1c(-c2csc(C(C)C)c2)n[nH]c1=S was read as Mot1-301 SUMO 3, ARFGAP1 inhibitor -11, A3A deaminase -2, ASAP1 inh -14 and APOBEC3G inh 17.
`C[C@H](CO)N1C[C@H](C)[C@@H](CN(C)C)Oc2c(NC(=O)Nc3ccc4c(c3)OCO4)cccc2C1=O` gave Statin myotox sup -11.
For CCCNC(=O)Nc1ccc2c(c1)C(=O)N(C)C[C@H](OC)[C@H](C)CN(Cc1ccccc1)[C@H](C)CO2 the results were Statin myotox sup 2.
For Cc1noc(C)c1S(=O)(=O)Nc1ccc2c(c1)CC(=O)N([C@@H](C)CO)C[C@@H](C)[C@H](CN(C)S(=O)(=O)c1c(C)noc1C)O2 the results were Statin myotox sup -2.
Screening CCN1CCN(c2ccc(S(=O)(=O)N3CCCCC3)cc2NC(=O)c2cccc(C(F)(F)F)c2)CC1 returned Statin myotox sup -7, Mot1-301 SUMO 7, ARFGAP1 inhibitor 7, A3A deaminase 57*, ASAP1 inh 4, APOBEC3G inh 18, A3A conf 51* and UDG A3A counter 0.
C/C=C/c1cnc2c(c1)C(=O)N([C@@H](C)CO)C[C@H](C)[C@H](CN(C)C(=O)Nc1ccc(OC)cc1)O2 was read as Statin myotox sup -6.
`C[C@H]1CN([C@@H](C)CO)C(=O)c2cc(NC(=O)Nc3ccc(C(F)(F)F)cc3)ccc2O[C@@H]1CN(C)C(=O)Nc1ccc2c(c1)OCO2` gave Statin myotox sup 54.
COc1ccc(N(CC(=O)NCCSc2ccc(C)cc2)S(=O)(=O)c2ccccc2)c(OC)c1 was read as Statin myotox sup -41, Mot1-301 SUMO -11, ARFGAP1 inhibitor -2, A3A deaminase 54*, ASAP1 inh -15, APOBEC3G inh 12, A3A conf 40* and UDG A3A counter -1.
`Cc1ccc(S(=O)(=O)CC(=O)N2CCN(c3ccc(F)cc3)CC2)cc1` gave Statin myotox sup 6, Mot1-301 SUMO -16, ARFGAP1 inhibitor 3, A3A deaminase -1, ASAP1 inh 19 and APOBEC3G inh -5.
Screening N#C/C(=C\c1ccc(Cl)cc1)c1nc(-c2ccco2)cs1 returned Mot1-301 SUMO 17, ARFGAP1 inhibitor 4, A3A deaminase 41*, ASAP1 inh 16, APOBEC3G inh 14 and A3A conf 28.
CCC(C)N(C(=O)COc1ccc(Cl)c2cccnc12)C1CCS(=O)(=O)C1 (centres undefined) was read as Statin myotox sup 8, Mot1-301 SUMO -4, ARFGAP1 inhibitor -9, A3A deaminase 62*, ASAP1 inh 14, APOBEC3G inh 29 and A3A conf 25.
`CCOCc1cnc(C)nc1NCC(=O)c1c(C)[nH]c2cc(C)ccc12` gave Statin myotox sup -90, Mot1-301 SUMO 7, ARFGAP1 inhibitor 10, A3A deaminase 56*, ASAP1 inh 0, APOBEC3G inh 27, A3A conf 64* and UDG A3A counter 1.
Screening COc1ccc(/C=C(\NC(=O)c2ccccc2)C(=O)OC[C@@H]2CCC[N+]3(C)CCCCC23)cc1OC (some centres undefined) returned Statin myotox sup 5, Mot1-301 SUMO -18, ARFGAP1 inhibitor 6, A3A deaminase 67*, ASAP1 inh 3, APOBEC3G inh 11, A3A conf 67* and UDG A3A counter 4.
`CCOC(=O)c1c(NC(=O)Cn2ccsc2=N)sc(C)c1C` gave Statin myotox sup -3, Mot1-301 SUMO -7, ARFGAP1 inhibitor 0, A3A deaminase 57*, ASAP1 inh -1, APOBEC3G inh 10 and A3A conf 24.
For Cc1cccc(NC(=O)CSCC(=O)Nc2cc(S(=O)(=O)N3CCOCC3)ccc2N2CCCC2)c1 the results were Statin myotox sup 0, Mot1-301 SUMO -11, ARFGAP1 inhibitor -3, A3A deaminase 96*, ASAP1 inh -6, APOBEC3G inh -8, A3A conf 3 and UDG A3A counter -3.
